The list is not random: actives were taken first. Their share in the collection is about 3.1%.
PP5 primary: PP5 (human) phosphatase inhibition; P53041; purified PP5c, OMFP substrate fluorescence; inhibition, % at 6.7 µM; actives 0.18% (n = 320,000); AID 1987;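 active = inhibition above the campaign's mean inhibition across all tested compounds plus 3 SD, cut at about 9.5% in these data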;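 note: 0% = DMSO only and 100% = 100 µM cantharidin control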
Target sequence (P53041 whole entry, looked up): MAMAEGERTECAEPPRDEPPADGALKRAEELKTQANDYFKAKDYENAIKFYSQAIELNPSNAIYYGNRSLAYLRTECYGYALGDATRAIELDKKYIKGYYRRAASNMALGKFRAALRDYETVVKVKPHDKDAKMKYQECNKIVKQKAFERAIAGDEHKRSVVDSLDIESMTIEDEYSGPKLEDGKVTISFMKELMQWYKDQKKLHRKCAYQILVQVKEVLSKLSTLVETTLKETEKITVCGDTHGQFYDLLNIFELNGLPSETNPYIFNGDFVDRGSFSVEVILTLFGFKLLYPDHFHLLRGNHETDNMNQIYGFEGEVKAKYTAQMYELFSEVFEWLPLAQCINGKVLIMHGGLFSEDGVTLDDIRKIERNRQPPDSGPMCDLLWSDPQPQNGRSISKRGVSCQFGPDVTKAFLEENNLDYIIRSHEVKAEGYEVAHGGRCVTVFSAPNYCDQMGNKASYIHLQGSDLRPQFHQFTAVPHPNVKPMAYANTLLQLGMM
core dimer inh: HCV core protein dimerization inhibition; TR-FRET GST/Flag-core106 dimerization, 1536-well; inhibition, % at 5 µM; actives 0.33% (n = 300,000);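 active = inhibition above the mean of all tested compounds plus 3 SD, set per screening campaign, cut at about 45% in these data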
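assay system = GST-tagged and Flag-tagged HCV core protein residues 1-106 | controls = unlabelled core106 and no-GST-core106 wells | incubation = compound-protein-antibody incubation 4 h at 22.5 °C | probe or stimulus = Eu donor and XL665 acceptor anti-tag antibodies | read-out = % inhibition based on acceptor/donor emission ratio | signal = TR-FRET 671 and 617 nm emission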
PP1 counter: blocks human PP1-alpha phosphatase, a PP5 counter-screen | P62136 | AID 2235 | purified PP1alpha, OMFP fluorescence | inhibition, % at 6.7 µM | actives 0.9% (n = 320,000);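 active = inhibition above the mean inhibition of all tested compounds plus 3 SD, computed separately for each screening campaign, cut at about 15% in these data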
Fh CTSL1 inh: counter-screen for PFM18AAP inhibitors: inhibitors of F. hepatica cathepsin L1; recombinant F. hepatica cathepsin L1, Z-Leu-Arg-MCA fluorescence; inhibition, % at 5.96 µM; actives 0.49% (n = 300,000); AID 1906;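 active = inhibition above the mean of all tested compounds plus 3 SD, set per screening campaign, cut at about 17% in these data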;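 note: 0% = plate median of test compound wells and 100% = 1 µM Z-Phe-Ala-diazomethylketone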
NadD block: blocks S. aureus nicotinate mononucleotide adenylyltransferase | purified NadD enzyme, colorimetric absorbance read-out | inhibition, % at 20 µM | actives 0.78% (n = 360,000); in the data active = inhibition above about 26%
Myeloid diff 2: promotes myeloid progenitor differentiation | ER-HoxA9 myeloid progenitors, lysozyme-GFP differentiation, flow cytometry | calls only at 10 µM | actives 1% (n = 360,000) | AID 624256;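 active = normalized GFP-positive differentiation at or above the plate's own cutoff, the solvent-only control mean plus 3 SD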;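 note: cells exposed to compound for four days before flow analysis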
Myeloid diff: promotes myeloid progenitor differentiation. shares compounds with Myeloid diff 2. ER-HoxA9 myeloid progenitors, GFP/Mac1 double-positive flow. calls only. actives 2% (n = 2,300);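 active = share of green or green-and-red cells above 9 and 9% in run 1 or 4 and 3% in run 2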
GFP autofluor: flagged as fluorescent in myeloid differentiation counter-screen; shares compounds with Myeloid diff 2; ER-HoxA9 myeloid progenitors, no estrogen, GFP autofluorescence flow cytometry; vehicle wells 0%, positive control 100%; fluorescence response, % (no concentration beside the values); actives 7.4% (n = 2,300); AID 651707;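 active = over 5% cells positive for green fluorescent reporter, or over 2% positive for both it and APC stain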;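 note: range taken on the double positive population between DMSO and positive control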
Active calls of the source: *; i = inactive; u = inconclusive; x = no result given; + = active, no number.

SMILES	PP5 primary	core dimer inh	PP1 counter	Fh CTSL1 inh	NadD block	Myeloid diff 2	Myeloid diff	GFP autofluor
COC(=O)c1cc(OCC(=O)Nc2ccc3c(c2)CCC3)cc(C(=O)OC)c1	x	x	x	x	-1	i	x	x
c1cc2c(cc1NC1CCCCCC1)OCO2	0	5	-1	-5	9	+	i	0
COCCNc1nc2c(c(=O)n(Cc3cccc(Br)c3)c(=O)n2C)n1C	0	-6	-1	-1	-3	i	x	x
Cn1c(=O)c2c(nc(SCC(=O)N3c4ccccc4CCc4ccccc43)n2C)n(C)c1=O	x	x	x	x	5	+	i	0
O=C1COc2ccc3ccccc3c21	0	6	-5	-10	-5	i	i	1
CSc1ccc(Cl)c(C(=O)NNC(=O)c2cccs2)c1	x	x	x	x	2	i	x	x
Cc1nc2ccccn2c1C(=O)/C=C/c1ccc(F)cc1	2	7	-3	4	-3	i	i	0
CCN1/C(=C/C(C)=O)Sc2ccc(OC)cc21	0	-4	-1	3	0	i	x	x
Cc1ccc(C)c(-c2csc(NC(=O)C3=COCCO3)n2)c1	1	-5	-3	4	-2	i	i	0
CCOc1ccc(S(N)(=O)=O)cc1-c1nc2c(C(C)(C)C)nn(C)c2c(=O)[nH]1	1	0	1	1	-6	i	x	x
N#CC1=C(N)Oc2n[nH]c(-c3ccccc3)c2C12C(=O)Nc1ccccc12 (stereo not drawn)	2	-2	2	-3	10	i	i	0
Cc1ncsc1CCSc1n[nH]c(=O)n1-c1ccccc1	2	1	-5	4	0	i	x	x
Cc1cccc(C)c1NC(=O)C1(C)CCC(=O)N1CCc1c[nH]c2ccccc12 (stereo not drawn)	x	x	x	x	-7	i	x	x
CCc1nc2ccc(C(=O)NCCc3ccc(OC)c(OC)c3)cc2nc1CC	0	-2	-1	0	10	i	x	x
CCCCc1ccc(NC(=O)Nc2cc(C)nn2C)cc1	4	1	-1	-1	-3	i	x	x
NC(=O)c1ccsc1NC(=O)CCS(=O)(=O)c1ccc(F)cc1	-2	0	-4	-3	-4	+	i	0
Clc1cccc(Cl)c1C1Nc2cccc3cccc(c23)N1	4	37	2	-7	28	+	i	0
Nc1nc(N)nc(-c2ccc(Cl)cc2)n1	0	-5	1	-4	8	i	x	x
Cc1ccccc1NC(=O)CN1C(=O)S/C(=C\c2cccn2-c2cccc(C(=O)O)c2)C1=O	4	13	1	0	15	i	x	x
Cc1cc(NC(=O)c2cc(-c3ccc4c(c3)OCO4)on2)n(-c2ccccc2)n1	-1	1	-1	-1	-2	+	i	0
CC1CCCC(NC(=O)NC(=O)COC(=O)c2ccc(O)cc2O)C1C (stereo not drawn)	6	x	-2	x	-8	i	x	x
CCN(C(=O)COc1cc(=O)n(CC)c2ccccc12)c1cc(Cl)ccc1OC	-2	3	1	6	5	i	i	17*
CCc1nc2ccc(C(=O)Nc3ccc(OC)c(OC)c3)cn2c1N(C)Cc1cccs1	x	x	x	x	5	i	x	x
COc1cc(-c2ncc3ccccn23)cc(OC)c1OC	1	-8	0	-3	-1	+	i	0
COC(=O)c1c(NC(=O)CSc2nnnn2-c2ccccc2)sc2c1CCC(C(C)(C)C)C2 (stereo not drawn)	2	10	-9	-2	14	i	i	0
SMILES	PP5 primary	core dimer inh	PP1 counter	Fh CTSL1 inh	NadD block	Myeloid diff 2	Myeloid diff	GFP autofluor
O=C(NCc1ccncc1)C(=O)NCc1ccncc1	-2	-3	3	-4	-3	i	x	x
O=C1Nc2ccccc2-c2nnnn2C1N1CCCC1 (stereo not drawn)	x	x	x	x	x	i	x	x
COc1ccc(CSc2nc(CSC)cc(N3CCOCC3)n2)cc1	3	-3	2	-7	4	+	i	0
CS(=O)(=O)c1ccc2nc(NC(=O)CCS(=O)(=O)c3ccccc3)sc2c1	-2	-2	4	-4	2	u	x	x
CC(=O)c1ccc(NC(=S)N2c3ccccc3CC2C)cc1 (stereo not drawn)	0	4	7	-3	-4	i	x	x
O=C(CC1SCCNC1=O)Nc1cccc(C(F)(F)F)c1 (stereo not drawn)	1	1	1	-3	-1	+	i	0
Cc1cc(=O)oc2cc(O[C@@H]3O[C@H](CO)[C@H](O)[C@H](O)[C@H]3O)ccc12	1	-13	0	5	2	i	x	x
O=C(NCc1ccccc1)C1=C[C@@H](c2csc3ccccc23)C[C@@H](OCc2ccc(CO)cc2)O1	0	23	7	1	0	+	i	0
Cc1ccccc1-c1nnc(SCC(=O)NC2CCCC2)o1	0	2	-2	5	-4	i	x	x
CCO[C@H]1OC(C(=O)O)=C[C@@H](c2ccccc2)[C@@H]1CCCO	-1	13	1	6	1	i	i	0
O=C(CN1CCN(c2ccccn2)CC1)Nc1ccccc1Br	3	-2	-2	-7	-8	i	x	x
CCOC(=O)C1=C(COC(=O)/C=C/c2cccc(F)c2)NC(=O)NC1C (stereo not drawn)	x	x	x	x	0	i	x	x
O=C(/C=C/[C@H]1O[C@@H](n2cnc3c(NC(=O)c4ccccc4)ncnc32)[C@H](O)[C@@H]1O)NCC1CCCO1 (stereo partly drawn)	x	x	x	x	-2	i	x	x
COC(=O)C1=C(C)Nc2nnnn2C1c1ccco1 (stereo not drawn)	0	-1	0	1	6	x	i	0
CCCc1c(NC(=O)Nc2ccc(F)cc2)cnn1-c1ccccc1	0	-4	0	0	-7	+	i	0
CCCS(=O)(=O)NC(=O)C1(C)CCCN(C(=O)c2cc(C)nn2C(C)(C)C)C1 (stereo not drawn)	x	x	x	x	-4	i	i	0
Cc1[nH]n(C(N)=S)c(=O)c1N=Nc1cccc(Cl)c1	-7	-6	13	10	1	i	x	x
COc1ccc2c(c1)OC[C@H]1[C@H]2N2C(=O)c3cc(OC)ccc3NC(=O)[C@@]2(C)[C@H]1c1ccccc1	4	27	-5	-2	4	i	i	0
